Experimental data taken from ChEMBL document CHEMBL3124827, “Design and synthesis of 2-styryl of 5-Nitroimidazole derivatives and antimicrobial activities as FabH inhibitors” (Eur J Med Chem, 2014).
Values after ≈ are worked out from the molar mass of the structure shown.

How the values were obtained:
[1] = Inhibition of Escherichia coli FabH expressed in Escherichia coli BL21 (DE3) after 25 mins
How it was run: (§1)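 His-tagged FabH purified by Ni-NTA (IPTG 0.5 mM induction in kanamycin LB), stored at 2 mg/mL. 20 µL reaction: 20 mM Na2HPO4 pH 7.0, 0.5 mM DTT, 0.25 mM MgCl2, 2.5 µM holo-ACP, 1 nM FabH; after 1 min, 25 µM acetyl-CoA, 0.5 mM NADH, 0.5 mM NADPH added for 25 min; 3H incorporation by liquid scintillation; inhibitors from DMSO stock, final DMSO ≤2%; IC50 determined.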

[2] = Inhibition of Pseudomonas aeruginosa FabH after 25 mins; how it was run: as §1
Escherichia coli = test: Antibacterial activity against Escherichia coli after 12 hrs by MTT assay; format: functional, organism-based
How it was run: (§2)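 MTT broth-dilution assay; drug-containing medium added to final concentrations of 320, 160, 40, 10, 2.5 and 0.25 µg/mL, each in triplicate. After 12 h, 25 µL of 5 mg/mL MTT in PBS added; after 4 h medium discarded, formazan dissolved in 150 µL DMSO with 10 min shaking, absorbance read at 490 nm; 50% inhibitory concentration reported.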

Pseudomonas aeruginosa = test: Antibacterial activity against Pseudomonas aeruginosa after 12 hrs by MTT assay; format: functional, organism-based; how it was run: as §2
Bacillus subtilis = test: Antibacterial activity against Bacillus subtilis after 12 hrs by MTT assay; format: functional, organism-based; how it was run: as §2
Bacillus thuringiensis = test: Antibacterial activity against Bacillus thuringiensis after 12 hrs by MTT assay; format: functional, organism-based; how it was run: as §2
[3] = Cytotoxicity against human macrophages up to 160 ug/ml after 24 hrs by MTT assay; format: cell-based; conditions: macrophage
How it was run: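 Cells grown to 90% confluency, switched to serum-free DMEM, exposed to various concentrations for 24 h; viability by MTT, read spectrophotometrically as absorbance difference 570 minus 630 nm.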

[4] = Cytotoxicity against human macrophages assessed as change in morphology at 0.25 to 160 ug/ml after 24 hrs using Giemsa staining by phase contrast microscopic analysis; format: cell-based; conditions: macrophage
How it was run: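 Confluent cells (100 µL stock suspension) grown to 90% confluency, medium replaced with serum-free DMEM, then exposed 24 h to 0.25 or 160 µg/mL test compound; cell morphology compared with untreated control after Giemsa staining under phase contrast microscopy.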

| IC50 [1] [µM] | IC50 [2] [µM] | Compound | IC50 (Escherichia coli) [µg/mL] | IC50 (Pseudomonas aeruginosa) [µg/mL] | IC50 (Bacillus subtilis) [µg/mL] | IC50 (Bacillus thuringiensis) [µg/mL] | Activity [3] | Activity [4] |
| --- | --- | --- | --- | --- | --- | --- | --- | --- |
| 4.4 | 19.2 | O=[N+]([O-])c1cnc(/C=C/c2ccccc2F)n1CCO | > 200 | 6.8 (≈ 24.5 µM) | 61.5 (≈ 222 µM) | 29.9 (≈ 108 µM) |  |  |
|  |  | O=[N+]([O-])c1ccccc1/C=C/c1ncc([N+](=O)[O-])n1CCO | 157 (≈ 517 µM) | 12.8 (≈ 42.1 µM) | 11.8 (≈ 38.8 µM) | 5.8 (≈ 19.1 µM) |  |  |
|  |  | O=[N+]([O-])c1cnc(/C=C/c2cccc(F)c2)n1CCO | 114 (≈ 412 µM) | 16.8 (≈ 60.6 µM) | 36.6 (≈ 132 µM) | 55.1 (≈ 199 µM) |  |  |
|  |  | O=[N+]([O-])c1cnc(/C=C/c2c(F)cccc2Cl)n1CCO | 82.1 (≈ 263 µM) | 38.1 (≈ 122 µM) | 19.6 (≈ 62.9 µM) | 25.3 (≈ 81.2 µM) |  |  |
| 3.4 | 7.9 | O=[N+]([O-])c1cnc(/C=C/c2ccc(OCc3ccccc3)cc2)n1CCO | 34.3 (≈ 93.9 µM) | 14.5 (≈ 39.7 µM) | 6.3 (≈ 17.2 µM) | 9.8 (≈ 26.8 µM) | Non-toxic | Non-toxic |
| 11 | 10.2 | O=[N+]([O-])c1cnc(/C=C/c2ccc3ccccc3c2)n1CCO | > 200 | 19.8 (≈ 64 µM) | 3.6 (≈ 11.6 µM) | 11.9 (≈ 38.5 µM) |  |  |
|  |  | O=[N+]([O-])c1cnc(/C=C/c2ccc(Cl)cc2)n1CCO | > 200 | 48.3 (≈ 164 µM) | 32.8 (≈ 112 µM) | 32.1 (≈ 109 µM) |  |  |
| 16.5 | 22.5 | O=[N+]([O-])c1cnc(/C=C/c2ccc(F)cc2)n1CCO | 57.2 (≈ 206 µM) | 1.7 (≈ 6.13 µM) | 8.8 (≈ 31.7 µM) | 12.5 (≈ 45.1 µM) |  |  |
|  |  | O=[N+]([O-])c1cnc(/C=C/c2ccccc2)n1CCO | > 200 | 12.4 (≈ 47.8 µM) | 49.3 (≈ 190 µM) | 49.5 (≈ 191 µM) |  |  |
|  |  | O=[N+]([O-])c1cnc(/C=C/c2cccc(Cl)c2)n1CCO | 119 (≈ 406 µM) | 14.7 (≈ 50 µM) | 40.7 (≈ 139 µM) | 25.7 (≈ 87.5 µM) |  |  |
|  |  | O=[N+]([O-])c1cnc(/C=C/c2cccc(Br)c2)n1CCO | 116 (≈ 342 µM) | 43.6 (≈ 129 µM) | 24.4 (≈ 72.2 µM) | 23.4 (≈ 69.2 µM) |  |  |
|  |  | CC(C)(S)[C@@H](N)C(=O)O [PENICILLAMINE] | 42.3 (≈ 283 µM) | 5.8 (≈ 38.9 µM) | 6.3 (≈ 42.2 µM) | 6.3 (≈ 42.2 µM) |  |  |
|  |  | COc1cccc(/C=C/c2ncc([N+](=O)[O-])n2CCO)c1 | > 200 | 46.1 (≈ 159 µM) | 26.2 (≈ 90.6 µM) | 12.1 (≈ 41.8 µM) |  |  |
|  |  | COc1ccccc1/C=C/c1ncc([N+](=O)[O-])n1CCO | 188 (≈ 649 µM) | 20.4 (≈ 70.5 µM) | 19.8 (≈ 68.4 µM) | 37.3 (≈ 129 µM) |  |  |
| 3.1 | 6.7 | NC[C@H]1O[C@H](O[C@H]2[C@H](O)[C@@H](O[C@H]3O[C@H](CO)[C@@H](O)[C@H](N)[C@H]3O)[C@H](N)C[C@@H]2N)[C@H](O)[C@@H](O)[C@@H]1O [KANAMYCIN] |  |  |  |  |  |  |
|  |  | O=[N+]([O-])c1cnc(/C=C/c2ccc(Br)cc2)n1CCO | 119 (≈ 353 µM) | 32.2 (≈ 95.2 µM) | 114 (≈ 336 µM) | 19.2 (≈ 56.8 µM) |  |  |
| 10.2 | 25.6 | CN(C)c1ccc(/C=C/c2ncc([N+](=O)[O-])n2CCO)cc1 | 88 (≈ 291 µM) | 121 (≈ 400 µM) | 17.2 (≈ 56.9 µM) | 7.2 (≈ 23.8 µM) |  |  |
|  |  | COc1ccc(/C=C/c2ncc([N+](=O)[O-])n2CCO)cc1 | 89.1 (≈ 308 µM) | 30.2 (≈ 104 µM) | 146 (≈ 506 µM) | 67.4 (≈ 233 µM) |  |  |
|  |  | Cc1ccc(/C=C/c2ncc([N+](=O)[O-])n2CCO)cc1 | 145 (≈ 530 µM) | 2.9 (≈ 10.6 µM) | 42.6 (≈ 156 µM) | 28.6 (≈ 105 µM) |  |  |
| 2.1 | 12.4 | O=[N+]([O-])c1ccc(/C=C/c2ncc([N+](=O)[O-])n2CCO)cc1 | 36.4 (≈ 120 µM) | 15.5 (≈ 50.9 µM) | 9 (≈ 29.6 µM) | 13.9 (≈ 45.7 µM) | Non-toxic | Non-toxic |
|  |  | O=[N+]([O-])c1cccc(/C=C/c2ncc([N+](=O)[O-])n2CCO)c1 | > 200 | 74.6 (≈ 245 µM) | 53.1 (≈ 175 µM) | 7 (≈ 23 µM) |  |  |
| 6.5 | 29.2 | O=[N+]([O-])c1cnc(/C=C/c2ccccc2Cl)n1CCO | 175 (≈ 595 µM) | 17.8 (≈ 60.6 µM) | 2.9 (≈ 9.87 µM) | 37.8 (≈ 129 µM) |  |  |
|  |  | O=[N+]([O-])c1cnc(/C=C/c2ccccc2Br)n1CCO | > 200 | 7.6 (≈ 22.5 µM) | 27.9 (≈ 82.5 µM) | 9.3 (≈ 27.5 µM) |  |  |
|  |  | O=[N+]([O-])c1cnc(/C=C/c2cccc3ccccc23)n1CCO | 153 (≈ 496 µM) | 13.1 (≈ 42.4 µM) | 13.6 (≈ 44 µM) | 8.6 (≈ 27.8 µM) |  |  |
|  |  | O=[N+]([O-])c1cnc(/C=C/c2ccc(Cl)cc2Cl)n1CCO | > 200 | 39.3 (≈ 120 µM) | 57.1 (≈ 174 µM) | 36.7 (≈ 112 µM) |  |  |
| 4.2 | 15.9 | CCOC(OCC)c1ccc(/C=C/c2ncc([N+](=O)[O-])n2CCO)cc1 | 59.2 (≈ 164 µM) | 70.3 (≈ 195 µM) | 17.9 (≈ 49.5 µM) | 5.9 (≈ 16.3 µM) |  |  |
